Experimental findings from ChEMBL document CHEMBL4385593, “Design, synthesis and biological evaluation of novel benzothiadiazine derivatives as potent PI3Kδ-selective inhibitors for treating B-cell-mediated malignancies” (Eur J Med Chem, 2019) are described below.

The target of series [1] is PI3-kinase p110-delta/p85-alpha (Homo sapiens, UniProt O00329). Nature of the series: Inhibition of His-tagged recombinant human PI3K p110delta/p85alpha using lipid substrate incubated for 2 hrs by ADP-Glo assay. It counts as protein-complex assay.
The subject of another series is SU-DHL-6. Kind of series: Growth inhibition of human SU-DHL6 cells incubated for 72 hrs by CellTiter-Glo assay. Conditions: SU-DHL-6, 72 h. It counts as functional. The method in brief:
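SU-DHL-6 cells were seeded at 1 × 10^4 per well and exposed to compound or medium alone for 72 h. Viability was measured by CellTiter-Glo luminescence, and GI50 was derived by curve fitting.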

Series [2] concerns the target PI3-kinase p110-alpha/p85-alpha (Homo sapiens, UniProt P42336). Kind of series: Inhibition of His-tagged recombinant human full length PI3K p110alpha/p85alpha expressed in baculovirus expression system using lipid substrate incubated for 60 mins by kinase-Glo reagent based luminescence assay. In general terms: Kinase-Glo measures the ATP left after a reaction by luminescence.

Series [3] concerns the target Phosphatidylinositol 4,5-bisphosphate 3-kinase catalytic subunit beta isoform (Homo sapiens, UniProt P42338). Nature of the series: Inhibition of His6-tagged recombinant full length human N-terminal PI3Kbeta expressed in baculovirus infected Sf21 cells using lipid substrate incubated for 2 hrs by ADP-Glo assay. (ADP-Glo first removes unused ATP, then detects ADP through luciferase.)

The species entered for series [4] is Homo sapiens. Kind of series: Selectivity ratio of IC50 for His-tagged recombinant human full length PI3K p110alpha/p85alpha to IC50 for His-tagged recombinant human PI3K p110delta/p85alpha.
The species entered for series [5] is Homo sapiens. Nature of the series: Selectivity ratio of IC50 for His6-tagged recombinant full length human N-terminal PI3Kbeta to IC50 for His-tagged recombinant human PI3K p110delta/p85alpha.
For series [6], the species on record is Homo sapiens. Kind of series: Selectivity ratio of IC50 for His-tagged recombinant human full length PI3K p110gamma to IC50 for His-tagged recombinant human PI3K p110delta/p85alpha.
The target in series [7] is Phosphatidylinositol 4,5-bisphosphate 3-kinase catalytic subunit gamma isoform (Homo sapiens, UniProt P48736). Nature of the series: Inhibition of His-tagged recombinant human full length PI3K p110gamma expressed in baculovirus expression system using lipid substrate incubated for 2 hrs by ADP-Glo assay.
Series [8] can be described thus: Oral bioavailability in Sprague-Dawley rat at 10 mg/kg by LC/MS/MS analysis. Format: ADME, organism-based. Conditions: in vivo. Put shortly: (§1)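 Male SD rats, three per group, dosed iv at 2 mg/kg or orally at 10 mg/kg. iv dose was a 0.4 mg/mL solution in 5% DMSO/10% Solutol/10% EtOH/75% saline. Oral dose was a 1 mg/mL suspension in 2% DMSO/98% MC (0.5%). Terminal orbital blood was taken into EDTA-2K under isoflurane at set time points. Plasma levels were measured by LC/MS/MS.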

Series [9] can be described thus: Half life in Sprague-Dawley rat at 2 mg/kg, iv by LC/MS/MS analysis. Format: ADME, organism-based. As to conditions: in vivo. The method in brief:
as §1

Series [10] is described as follows: AUC (0 to t) in Sprague-Dawley rat at 2 mg/kg, iv by LC/MS/MS analysis. Format: ADME, organism-based. As to conditions: in vivo. The method in brief: as §1
The nature of series [11]: AUC (0 to t) in Sprague-Dawley rat at 10 mg/kg, po by LC/MS/MS analysis. Format: ADME, organism-based. Conditions: in vivo. The method in brief:
as §1

Series [12] in a line: Volume of distribution at steady state in Sprague-Dawley rat at 2 mg/kg, iv by LC/MS/MS analysis. It counts as ADME, organism-based. As to conditions: in vivo, read-out: Vdss. The method in brief: as §1
Series [13] can be described thus: Half life in Sprague-Dawley rat at 10 mg/kg, po by LC/MS/MS analysis. Format: ADME, organism-based. Conditions: in vivo. The method in brief: as §1
Series [14] is described as follows: Cmax in Sprague-Dawley rat at 10 mg/kg, po by LC/MS/MS analysis. It counts as ADME, organism-based. More on the design: dose 10 mg/kg, route oral. Conditions: in vivo. The method in brief: as §1
Series [15] in a line: Clearance in Sprague-Dawley rat at 2 mg/kg, iv by LC/MS/MS analysis. Format: ADME, organism-based. Conditions: in vivo.

Sequence of Phosphatidylinositol 4,5-bisphosphate 3-kinase catalytic subunit gamma isoform (P48736 whole entry, canonical isoform): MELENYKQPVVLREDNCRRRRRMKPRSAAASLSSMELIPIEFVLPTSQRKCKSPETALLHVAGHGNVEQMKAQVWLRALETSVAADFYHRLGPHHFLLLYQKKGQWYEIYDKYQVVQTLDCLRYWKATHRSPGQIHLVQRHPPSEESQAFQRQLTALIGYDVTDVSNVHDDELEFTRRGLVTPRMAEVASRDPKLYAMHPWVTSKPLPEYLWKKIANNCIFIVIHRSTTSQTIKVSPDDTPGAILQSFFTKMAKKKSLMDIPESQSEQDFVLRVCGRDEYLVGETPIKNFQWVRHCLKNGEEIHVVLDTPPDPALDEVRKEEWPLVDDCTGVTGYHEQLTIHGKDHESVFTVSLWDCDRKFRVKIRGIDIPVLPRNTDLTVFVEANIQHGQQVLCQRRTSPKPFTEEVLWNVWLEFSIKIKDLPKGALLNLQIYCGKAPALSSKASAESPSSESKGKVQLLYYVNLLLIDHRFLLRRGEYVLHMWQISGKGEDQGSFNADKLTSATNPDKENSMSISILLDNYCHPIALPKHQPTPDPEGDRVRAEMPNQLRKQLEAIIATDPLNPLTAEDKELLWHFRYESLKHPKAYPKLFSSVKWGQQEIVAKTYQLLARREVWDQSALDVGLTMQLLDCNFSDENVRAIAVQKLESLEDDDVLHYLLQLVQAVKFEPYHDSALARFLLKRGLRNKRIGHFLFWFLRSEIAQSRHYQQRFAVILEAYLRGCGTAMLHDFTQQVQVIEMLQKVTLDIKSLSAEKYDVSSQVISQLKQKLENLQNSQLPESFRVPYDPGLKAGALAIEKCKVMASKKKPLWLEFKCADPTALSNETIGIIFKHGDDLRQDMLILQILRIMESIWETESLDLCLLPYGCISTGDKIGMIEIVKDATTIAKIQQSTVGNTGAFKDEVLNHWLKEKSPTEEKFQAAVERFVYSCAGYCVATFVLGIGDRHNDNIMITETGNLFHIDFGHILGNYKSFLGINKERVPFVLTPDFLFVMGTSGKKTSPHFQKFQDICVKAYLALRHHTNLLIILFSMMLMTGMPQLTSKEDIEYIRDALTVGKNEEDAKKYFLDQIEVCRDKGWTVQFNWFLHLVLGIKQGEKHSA
Sequence of Phosphatidylinositol 4,5-bisphosphate 3-kinase catalytic subunit beta isoform (P42338 whole entry, canonical isoform): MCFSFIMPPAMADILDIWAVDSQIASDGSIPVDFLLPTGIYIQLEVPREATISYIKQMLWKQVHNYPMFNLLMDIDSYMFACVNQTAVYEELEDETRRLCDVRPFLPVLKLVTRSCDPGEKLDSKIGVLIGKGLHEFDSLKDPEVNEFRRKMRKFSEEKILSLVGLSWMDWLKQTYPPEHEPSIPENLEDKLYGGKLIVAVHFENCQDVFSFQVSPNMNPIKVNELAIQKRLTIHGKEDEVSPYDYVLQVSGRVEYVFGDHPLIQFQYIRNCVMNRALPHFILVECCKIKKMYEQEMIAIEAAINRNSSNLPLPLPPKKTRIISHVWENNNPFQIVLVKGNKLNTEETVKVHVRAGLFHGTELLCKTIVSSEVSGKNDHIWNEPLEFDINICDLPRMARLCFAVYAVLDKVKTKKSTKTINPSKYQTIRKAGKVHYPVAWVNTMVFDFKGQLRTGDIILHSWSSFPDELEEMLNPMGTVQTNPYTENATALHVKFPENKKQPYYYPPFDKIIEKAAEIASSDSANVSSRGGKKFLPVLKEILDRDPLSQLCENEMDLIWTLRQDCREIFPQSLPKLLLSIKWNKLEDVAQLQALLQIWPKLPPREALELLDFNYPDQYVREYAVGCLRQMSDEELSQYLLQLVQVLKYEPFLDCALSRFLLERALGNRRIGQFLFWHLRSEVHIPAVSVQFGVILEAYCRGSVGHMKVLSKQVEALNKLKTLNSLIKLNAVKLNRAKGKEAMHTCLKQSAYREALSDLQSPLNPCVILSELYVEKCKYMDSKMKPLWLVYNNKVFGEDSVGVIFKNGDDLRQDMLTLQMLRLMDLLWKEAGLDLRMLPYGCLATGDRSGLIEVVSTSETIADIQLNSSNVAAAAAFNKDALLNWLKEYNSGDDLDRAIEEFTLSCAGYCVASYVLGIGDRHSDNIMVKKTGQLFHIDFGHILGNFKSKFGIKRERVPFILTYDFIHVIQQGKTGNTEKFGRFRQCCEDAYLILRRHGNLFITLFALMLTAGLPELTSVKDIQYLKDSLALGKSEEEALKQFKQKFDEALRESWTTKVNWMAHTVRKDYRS
Sequence of PI3-kinase p110-delta/p85-alpha (P27986 whole entry): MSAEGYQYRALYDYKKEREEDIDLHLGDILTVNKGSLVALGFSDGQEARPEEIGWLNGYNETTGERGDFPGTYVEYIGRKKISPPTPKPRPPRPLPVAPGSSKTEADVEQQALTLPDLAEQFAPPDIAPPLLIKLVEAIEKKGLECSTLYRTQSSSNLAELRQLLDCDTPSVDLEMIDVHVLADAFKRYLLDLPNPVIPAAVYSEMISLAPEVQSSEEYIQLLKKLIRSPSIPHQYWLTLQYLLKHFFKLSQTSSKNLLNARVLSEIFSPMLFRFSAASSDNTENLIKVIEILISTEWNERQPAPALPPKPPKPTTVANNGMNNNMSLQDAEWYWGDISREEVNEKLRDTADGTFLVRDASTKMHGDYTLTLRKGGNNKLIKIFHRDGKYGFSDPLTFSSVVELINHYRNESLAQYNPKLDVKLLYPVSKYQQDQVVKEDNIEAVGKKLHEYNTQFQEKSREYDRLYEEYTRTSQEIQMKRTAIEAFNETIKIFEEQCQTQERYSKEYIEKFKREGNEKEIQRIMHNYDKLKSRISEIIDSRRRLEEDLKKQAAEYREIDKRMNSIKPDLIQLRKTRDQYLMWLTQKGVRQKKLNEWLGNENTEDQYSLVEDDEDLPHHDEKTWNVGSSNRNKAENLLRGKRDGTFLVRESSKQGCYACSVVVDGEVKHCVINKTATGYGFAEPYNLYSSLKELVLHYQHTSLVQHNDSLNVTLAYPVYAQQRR
Sequence of PI3-kinase p110-delta/p85-alpha (O00329 whole entry): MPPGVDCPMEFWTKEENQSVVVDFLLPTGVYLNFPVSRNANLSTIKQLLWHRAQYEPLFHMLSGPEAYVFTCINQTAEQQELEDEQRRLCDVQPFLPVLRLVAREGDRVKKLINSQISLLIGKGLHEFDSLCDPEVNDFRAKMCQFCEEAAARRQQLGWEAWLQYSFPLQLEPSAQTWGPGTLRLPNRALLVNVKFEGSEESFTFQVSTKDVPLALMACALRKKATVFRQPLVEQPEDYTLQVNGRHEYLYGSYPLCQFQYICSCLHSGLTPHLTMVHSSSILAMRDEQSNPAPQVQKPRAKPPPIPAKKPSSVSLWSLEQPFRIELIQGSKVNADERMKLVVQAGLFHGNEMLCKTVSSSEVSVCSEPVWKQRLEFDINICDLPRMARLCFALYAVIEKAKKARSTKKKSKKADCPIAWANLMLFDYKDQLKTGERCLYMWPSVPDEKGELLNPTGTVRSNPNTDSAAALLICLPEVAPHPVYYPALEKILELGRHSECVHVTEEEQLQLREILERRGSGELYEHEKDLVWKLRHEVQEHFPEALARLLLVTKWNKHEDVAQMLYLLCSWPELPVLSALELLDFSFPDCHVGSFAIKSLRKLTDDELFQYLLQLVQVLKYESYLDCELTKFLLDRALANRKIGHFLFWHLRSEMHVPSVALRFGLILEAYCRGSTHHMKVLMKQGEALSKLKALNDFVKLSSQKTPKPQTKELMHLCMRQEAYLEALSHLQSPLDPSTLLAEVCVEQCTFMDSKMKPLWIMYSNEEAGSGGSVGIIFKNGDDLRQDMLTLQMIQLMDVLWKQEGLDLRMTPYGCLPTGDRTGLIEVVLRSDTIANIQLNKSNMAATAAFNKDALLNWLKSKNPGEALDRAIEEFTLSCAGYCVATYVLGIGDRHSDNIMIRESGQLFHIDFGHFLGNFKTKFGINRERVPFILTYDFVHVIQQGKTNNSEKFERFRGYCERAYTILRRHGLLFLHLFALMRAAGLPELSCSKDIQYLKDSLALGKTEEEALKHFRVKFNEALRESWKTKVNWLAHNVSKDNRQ
Sequence of PI3-kinase p110-alpha/p85-alpha (P27986 whole entry): as the sequence (P27986 whole entry) above
Sequence of PI3-kinase p110-alpha/p85-alpha (P42336 whole entry): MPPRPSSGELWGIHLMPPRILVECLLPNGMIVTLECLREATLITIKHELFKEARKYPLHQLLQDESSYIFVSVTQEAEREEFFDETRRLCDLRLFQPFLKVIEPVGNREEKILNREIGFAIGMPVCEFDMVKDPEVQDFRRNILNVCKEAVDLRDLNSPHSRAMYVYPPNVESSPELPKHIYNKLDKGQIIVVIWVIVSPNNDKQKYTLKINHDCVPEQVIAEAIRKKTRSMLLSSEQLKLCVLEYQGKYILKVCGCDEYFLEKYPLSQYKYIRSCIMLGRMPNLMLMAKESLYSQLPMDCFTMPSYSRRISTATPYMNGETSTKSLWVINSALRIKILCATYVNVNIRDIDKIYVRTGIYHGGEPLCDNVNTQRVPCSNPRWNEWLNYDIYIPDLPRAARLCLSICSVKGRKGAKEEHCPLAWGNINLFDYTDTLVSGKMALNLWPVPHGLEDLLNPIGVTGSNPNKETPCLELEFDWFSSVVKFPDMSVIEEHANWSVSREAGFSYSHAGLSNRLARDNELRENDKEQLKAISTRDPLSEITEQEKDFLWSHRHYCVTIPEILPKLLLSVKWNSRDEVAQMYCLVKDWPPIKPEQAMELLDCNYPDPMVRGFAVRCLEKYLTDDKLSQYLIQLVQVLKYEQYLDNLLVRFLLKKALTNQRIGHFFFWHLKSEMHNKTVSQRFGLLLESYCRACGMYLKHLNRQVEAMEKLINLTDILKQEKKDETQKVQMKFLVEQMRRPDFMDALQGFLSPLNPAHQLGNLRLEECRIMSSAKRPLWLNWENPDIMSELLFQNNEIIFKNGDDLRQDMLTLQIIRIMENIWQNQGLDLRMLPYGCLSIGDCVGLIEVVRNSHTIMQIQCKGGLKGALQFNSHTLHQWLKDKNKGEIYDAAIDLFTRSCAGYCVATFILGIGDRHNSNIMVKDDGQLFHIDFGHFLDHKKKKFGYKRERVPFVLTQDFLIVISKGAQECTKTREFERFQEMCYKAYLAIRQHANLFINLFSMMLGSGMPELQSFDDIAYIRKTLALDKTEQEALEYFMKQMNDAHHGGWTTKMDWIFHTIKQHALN

In general, IC50 refers to the concentration that inhibits the measured activity by half. On to `CC(Nc1ncnc2[nH]cnc12)C1=Nc2ccccc2S(=O)(=O)N1c1cccc(C(F)(F)F)c1` (stereo not drawn), for which, in [1], the IC50 is above 3000 nM.

Regarding `CCC(C1=Nc2ccccc2S(=O)(=O)N1c1ccc(OC(F)(F)F)cc1)n1cnc2c(N)ncnc21` (stereo not drawn), the IC50 in series [1] was above 3000 nM.

A word on the GI50: it is the concentration at which growth is held to half of that of the control. For `CC(Nc1ncnc(N)c1C#N)C1=Nc2ccccc2S(=O)(=O)N1c1ccccc1` (stereo not drawn), the IC50 in series [1] stood at 15 nM. The compound further displayed a GI50 with SU-DHL-6 of 3500 nM.

For the compound `CC(Nc1nc(Cl)nc2[nH]cnc12)C1=Nc2ccccc2S(=O)(=O)N1c1ccccc1` (stereo not drawn), the IC50 in [1] was determined as 1200 nM.

As to `CC(Nc1ncnc2[nH]cnc12)C1=Nc2ccccc2S(=O)(=O)N1c1cccnc1` (stereo not drawn), the IC50 in series [1] amounted to 921 nM.

As for `CC(C1=Nc2ccccc2S(=O)(=O)N1c1ccc(F)cc1)n1cnc2c(N)ncnc21` (stereo not drawn), the IC50 in series [1] turned out to be 628 nM.

Take `C[C@@H](Nc1ncnc(N)c1C#N)C1=Nc2cccc(Cl)c2S(=O)(=O)N1c1ccccc1`: the IC50 in series [2] is above 5000 nM; in series [3], 169 nM; in series [1], 7 nM; in series [7], 112 nM. For the same compound, the Ratio IC50 is above 714 in the series filed under Homo sapiens [4], 24 in the series listed under Homo sapiens [5] and 16 in the series listed under Homo sapiens [6]. For the same compound, the GI50 with SU-DHL-6 is 70.3 nM.

For the compound `CC(C1=Nc2ccccc2S(=O)(=O)N1c1cccnc1)n1cnc2c(N)ncnc21` (stereo not drawn), the IC50 in series [1] came out at 623 nM.

Regarding `CC(Nc1ncnc2[nH]cnc12)C1=Nc2cccc(Cl)c2S(=O)(=O)N1c1ccccc1` (stereo not drawn), in series [1], the IC50 stood at 9.8 nM. Also, the GI50 in the series on SU-DHL-6 stood at 770 nM.

In the case of `CCC(Nc1ncnc(N)c1C#N)C1=Nc2cccc(F)c2S(=O)(=O)N1c1ccccc1` (stereo not drawn), the IC50 in series [1] is 141 nM. The compound also returned a GI50 in the series with SU-DHL-6 of 10500 nM.

In the case of `CCC(Nc1nc(F)nc2[nH]cnc12)C1=Nc2cccc(F)c2S(=O)(=O)N1c1ccccc1` (stereo not drawn), in series [1], the IC50 turned out to be 383 nM.

The bioavailability is the share of a dose that reaches the circulation, judged against a reference dose that is usually intravenous. Read a high bioavailability as much systemic uptake. The half-life is how long it takes for the measured level to halve. Read a high half-life as slow decline. One may read the AUC(0-t) as exposure summed from dosing to a finite time, without extrapolation to infinity. A high value points to high exposure. As usually defined, the Cmax is the highest concentration seen after dosing. With `CC[C@H](Nc1ncnc2[nH]cnc12)c1nc2cccc(F)c2c(=O)n1-c1ccccc1` [IDELALISIB], the bioavailability in series [8] is 45.8%. Moreover, the half-life is 31.1 min in series [9] and 61.8 min in series [13]. For the same compound, the AUC(0-t) in [10] was found to be 1400 ng·h/mL; in series [11] it was 3190 ng·h/mL. Besides, the Vd in series [12] was determined as 0.884 L/kg. In the series on SU-DHL-6, this compound returned a GI50 of 124 nM. The compound further showed a Cmax in series [14] of 2320 ng/mL.

For `CCC(Nc1ncnc2[nH]cnc12)C1=Nc2ccccc2S(=O)(=O)N1c1cccc(C(F)(F)F)c1` (stereo not drawn), in [1], the IC50 is above 3000 nM.

`CC(C1=Nc2ccccc2S(=O)(=O)N1c1ccccc1)n1cnc2c(N)ncnc21` (stereo not drawn): the IC50 in [1] was found to be 68 nM. This compound returned a GI50 in the series on SU-DHL-6 of 23100 nM.

As a reminder, the clearance is the rate of elimination divided by the concentration. Low readings indicate a low capacity for elimination, high ones a high capacity for elimination. With `C[C@H](Nc1ncnc2[nH]cnc12)C1=Nc2cccc(Cl)c2S(=O)(=O)N1c1ccccc1`, the bioavailability in series [8] worked out at 29.2%. The clearance in series [15] amounted to 25.8 mL/min/kg. Besides, the IC50 is 3640 nM in series [2], 766 nM in [3], 4.6 nM in series [1] and 156 nM in series [7]. Moreover, the figures for the half-life in [9] and in series [13] were 31.1 min and 72 min, respectively. Further, the AUC(0-t) in series [10] turned out to be 1400 ng·h/mL; in series [11], 2010 ng·h/mL. The Vd in series [12] is 0.853 L/kg. The Ratio IC50 in the series listed under Homo sapiens [4] stood at 791; in the series filed under Homo sapiens [5], 167; in the series listed under Homo sapiens [6], 34. The compound further yielded a GI50 with SU-DHL-6 of 33.2 nM. In [14], this compound displayed a Cmax of 643 ng/mL.

In the series with SU-DHL-6, `CC(=O)O[C@H]1C(=O)[C@@]2(C)[C@H]([C@H](OC(=O)c3ccccc3)[C@]3(O)C[C@H](OC(=O)[C@H](O)[C@@H](NC(=O)c4ccccc4)c4ccccc4)C(C)=C1C3(C)C)[C@]1(OC(C)=O)CO[C@@H]1C[C@@H]2O` [PACLITAXEL] yielded a GI50 of 1.9 nM.

As for `CC(Nc1ncnc2[nH]cnc12)C1=Nc2ccccc2S(=O)(=O)N1c1ccccc1` (stereo not drawn), the IC50 in series [1] was determined as 344 nM.

For `CCC(Nc1ncnc2[nH]cnc12)C1=Nc2cccc(Cl)c2S(=O)(=O)N1c1ccccc1` (stereo not drawn), the IC50 in [1] came out at 81 nM. The GI50 in the series on SU-DHL-6 is 2190 nM.

With `CCC(Nc1ncnc2[nH]cnc12)C1=Nc2cccc(F)c2S(=O)(=O)N1c1ccccc1` (stereo not drawn), the IC50 in [1] is above 3000 nM.

For `CCC(C1=Nc2ccccc2S(=O)(=O)N1c1ccc(F)cc1)n1cnc2c(N)ncnc21` (stereo not drawn), the IC50 in series [1] is above 3000 nM.

On to `CCC(Nc1ncnc(N)c1C#N)C1=Nc2cccc(Cl)c2S(=O)(=O)N1c1ccccc1` (stereo not drawn), for which the IC50 in [1] was 12 nM. The compound also showed a GI50 in the series with SU-DHL-6 of 1680 nM.

For `CC(Nc1ncnc2[nH]cnc12)C1=Nc2ccccc2S(=O)(=O)N1c1ccc(F)cc1` (stereo not drawn), the IC50 in series [1] was 2000 nM.

Consider `CC(Nc1ncnc(N)c1C#N)C1=Nc2cccc(F)c2S(=O)(=O)N1c1ccccc1` (stereo not drawn), for which, in series [1], the IC50 amounted to 35 nM. In addition, the GI50 with SU-DHL-6 was determined as 1220 nM.

For the compound `CC(Nc1ncnc(N)c1C#N)C1=Nc2cccc(Cl)c2S(=O)(=O)N1c1ccccc1` (stereo not drawn), in series [1], the IC50 stood at 3.2 nM. The same compound displayed a concentration for 50% growth inhibition (GI50) in the series on SU-DHL-6 of 187 nM.

As to `C[C@H](Nc1ncnc(N)c1C#N)C1=Nc2cccc(Cl)c2S(=O)(=O)N1c1ccccc1`, the half-maximal inhibitory concentration (IC50) in series [2] is 996 nM; in [3] it was 55 nM; in [1] it was below 0.32 nM; in [7], 100 nM. The Ratio IC50 in the series filed under Homo sapiens [4] was above 3110; in the series filed under Homo sapiens [5] it was above 172; in the series listed under Homo sapiens [6], above 313. This compound also displayed a GI50 in the series on SU-DHL-6 of 15.9 nM.

For the compound `CCC(Nc1ncnc2[nH]cnc12)C1=Nc2ccccc2S(=O)(=O)N1c1ccc(OC)c(OC)c1` (stereo not drawn), the IC50 in [1] was above 3000 nM.

Regarding `C[C@@H](Nc1ncnc2[nH]cnc12)C1=Nc2cccc(Cl)c2S(=O)(=O)N1c1ccccc1`, the IC50 in series [2] was above 5000 nM; in series [3] it was 3990 nM; in [1], 62 nM; in [7], 1910 nM. The values for the Ratio IC50 in the series filed under Homo sapiens [4], in the series listed under Homo sapiens [5] and in the series listed under Homo sapiens [6] were above 81, 64 and 31, respectively. In the series on SU-DHL-6, this compound came in with a GI50 of 190 nM.

Take `CC(Nc1nc(F)nc2[nH]cnc12)C1=Nc2ccccc2S(=O)(=O)N1c1ccccc1` (stereo not drawn): the IC50 in [1] came to 92 nM. This compound also registered a GI50 in the series with SU-DHL-6 of 4690 nM.

Turning to `CCC(Nc1ncnc2[nH]cnc12)C1=Nc2ccccc2S(=O)(=O)N1c1ccc(OC(F)(F)F)cc1` (stereo not drawn), in [1], the IC50 was above 3000 nM.

In the case of `CC(C1=Nc2cccc(F)c2S(=O)(=O)N1c1ccccc1)n1cnc2c(N)ncnc21` (stereo not drawn), the IC50 in [1] was found to be 54 nM. Also, in the series with SU-DHL-6, the GI50 was determined as 7200 nM.
